Results as given in ChEMBL document CHEMBL2203154, “Synthesis, characterization and biological studies of diosgenyl analogues” (Bioorg Med Chem Lett, 2012).

Key:
[1] = test system: Mus musculus; experiment: Antiinflammatory activity in Kunming mouse assessed as inhibition of xylene-induced ear edema at 100 mg/kg, po administered for 3 days followed by xylene-challenge at 2 hrs post-last dose measured after 1 hr relative to vehicle-treated control; format: functional
Summary of the method: (§1)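 Oral gavage in mice, test compounds suspended in 0.5% CMC at 100 mg/kg; aspirin group at 50 mg/kg. Ear edema induced with xylene; inhibition calculated versus the CMC vehicle group. Ten animals per group; data as mean ± SD, with significance versus CMC at p<0.05 or p<0.01.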

[2] = test system: HepG2; experiment: Cytotoxicity against human HepG2 cells after 48 hrs by MTT assay; format: functional, cell-based; settings: HepG2, 48 h
Summary of the method: (§2)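 MTT assay on tumor cells exposed to compound for 48 h. IC50 is the concentration (μM) that inhibits growth by 50% relative to untreated cells. Values are means of at least 3 independent assays per compound.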

[3] = Cytotoxicity against mouse C26 cells after 48 hrs by MTT assay; format: functional, cell-based; settings: C26, 48 h; summary of the method: as §2
[4] = test system: MDA-MB-231; experiment: Cytotoxicity against human MDA-MB-231 cells after 48 hrs by MTT assay; format: functional, cell-based; settings: MDA-MB-231, 48 h; summary of the method: as §2
[5] = test system: Mus musculus; experiment: Antiinflammatory activity in Kunming mouse assessed as inhibition of xylene-induced ear edema at 50 mg/kg, po administered for 3 days followed by xylene-challenge at 2 hrs post-last dose measured after 1 hr relative to vehicle-treated control; format: functional; summary of the method: as §1

Structure (SMILES) | inhibition in vivo at 100 mg/kg [1] | IC50 [2] | IC50 [3] | IC50 [4] | inhibition in vivo at 50 mg/kg [5]
C[C@@H]1CC[C@@]2(OC1)O[C@H]1C[C@H]3[C@@H]4CC=C5C[C@@H](O)CC[C@]5(C)[C@H]4CC[C@]3(C)[C@H]1[C@@H]2C [DISOGENIN] | 32.2% | > 50 µM | > 50 µM | > 50 µM | –
C[C@@H]1CC[C@@]2(OC1)O[C@H]1C[C@H]3[C@@H]4CC=C5C[C@@H](OC(=O)CCCCCNC(=O)c6ccccc6O)CC[C@]5(C)[C@H]4CC[C@]3(C)[C@H]1[C@@H]2C | 42.6% | > 50 µM | > 50 µM | > 50 µM | –
C[C@@H]1CC[C@@]2(OC1)O[C@H]1C[C@H]3[C@@H]4CC=C5C[C@@H](OC(=O)CC[C@@H](NC(=O)c6ccccc6O)C(=O)O[C@H]6CC[C@@]7(C)C(=CC[C@H]8[C@@H]9C[C@@H]%10O[C@]%11(CC[C@@H](C)CO%11)[C@@H](C)[C@@H]%10[C@@]9(C)CC[C@@H]87)C6)CC[C@]5(C)[C@H]4CC[C@]3(C)[C@H]1[C@@H]2C | 30.1% | > 50 µM | > 50 µM | > 50 µM | –
C[C@@H]1CC[C@@]2(OC1)O[C@H]1C[C@H]3[C@@H]4CC=C5C[C@@H](OC(=O)[C@H](C)N)CC[C@]5(C)[C@H]4CC[C@]3(C)[C@H]1[C@@H]2C | 28.6% | > 50 µM | > 50 µM | > 50 µM | –
CC(=O)Oc1ccccc1C(=O)NCC(=O)O[C@H]1CC[C@@]2(C)C(=CC[C@H]3[C@@H]4C[C@@H]5O[C@]6(CC[C@@H](C)CO6)[C@@H](C)[C@@H]5[C@@]4(C)CC[C@@H]32)C1 | 39.1% | > 50 µM | > 50 µM | > 50 µM | –
CC(=O)Oc1ccccc1C(=O)O [ASPIRIN] | – | – | – | – | 31.9%
C[C@@H]1CC[C@@]2(OC1)O[C@H]1C[C@H]3[C@@H]4CC=C5C[C@@H](OC(=O)CCCCCN)CC[C@]5(C)[C@H]4CC[C@]3(C)[C@H]1[C@@H]2C | 38.6% | 14.6 µM | 4.7 µM | 7.6 µM | –
C[C@@H]1CC[C@@]2(OC1)O[C@H]1C[C@H]3[C@@H]4CC=C5C[C@@H](OC(=O)CN)CC[C@]5(C)[C@H]4CC[C@]3(C)[C@H]1[C@@H]2C [GLYCINE DIOSGENYL ESTER] | 30.6% | > 50 µM | > 50 µM | 48.2 µM | –
C[C@@H]1CC[C@@]2(OC1)O[C@H]1C[C@H]3[C@@H]4CC=C5C[C@@H](OC(=O)CC[C@@H](N)C(=O)O[C@H]6CC[C@@]7(C)C(=CC[C@H]8[C@@H]9C[C@@H]%10O[C@]%11(CC[C@@H](C)CO%11)[C@@H](C)[C@@H]%10[C@@]9(C)CC[C@@H]87)C6)CC[C@]5(C)[C@H]4CC[C@]3(C)[C@H]1[C@@H]2C | 19.1% | > 50 µM | > 50 µM | > 50 µM | –
C[C@@H]1CC[C@@]2(OC1)O[C@H]1C[C@H]3[C@@H]4CC=C5C[C@@H](O[C@@H]6O[C@H](CO)[C@@H](O[C@@H]7O[C@H](CO)[C@@H](O)[C@H](O)[C@H]7O)[C@H](O)[C@H]6O[C@@H]6O[C@@H](C)[C@H](O)[C@@H](O)[C@H]6O)CC[C@]5(C)[C@H]4CC[C@]3(C)[C@H]1[C@@H]2C [DELTONIN] | – | 7.66 µM | 1.22 µM | 1.58 µM | –
C[C@@H]1CC[C@@]2(OC1)O[C@H]1C[C@H]3[C@@H]4CC=C5C[C@@H](OC(=O)[C@H](C)NC(=O)c6ccccc6O)CC[C@]5(C)[C@H]4CC[C@]3(C)[C@H]1[C@@H]2C | 35.8% | > 50 µM | > 50 µM | > 50 µM | –
CC(=O)Oc1ccccc1C(=O)O[C@H]1CC[C@@]2(C)C(=CC[C@H]3[C@@H]4C[C@@H]5O[C@]6(CC[C@@H](C)CO6)[C@@H](C)[C@@H]5[C@@]4(C)CC[C@@H]32)C1 | 46.5% | > 50 µM | > 50 µM | > 50 µM | –
